Data set [1] in a line: Selectivity index, ratio of CC50 for MT4 cells to EC50 for HIV1 NL43 infected MT4 cells. It is filed as functional.
Data set [2] deals with Human immunodeficiency virus 1. The data set is described as follows: Antiviral activity against HIV1 with reverse transcriptase K103N mutation in MT4 cells assessed as inhibition of viral induced cytopathic effect by MTT method. The data set is classed as functional, organism-based. The settings on record: Human immunodeficiency virus 1, MT4. The procedure, abridged: (§1)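 MT-4 cells infected with the HIV-1 NNRTI-resistant mutant strain. Viable cells scored at day 5 post-infection by the MTT tetrazolium colorimetric method. […] Values are means ± SD from at least two experiments.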

The test system of data set [3] is Human immunodeficiency virus 1. The data set is described as follows: Antiviral activity against HIV1 with reverse transcriptase IRLL98 mutation in MT4 cells assessed as inhibition of viral induced cytopathic effect by MTT method. The data set is classed as functional, organism-based. The settings on record: mt4.
The nature of data set [4]: Inhibition of HIV1 reverse transcriptase Y1811 mutant. Further details: species or system Human immunodeficiency virus 1. The method, boiled down: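 Recombinant HIV-1 RT Y181I mutant, purified to >95%, 10 min preincubation with inhibitor. Radioactive nucleotide incorporation into poly(rA)/oligo(dT) 10:1 was followed at varied nucleotide substrate levels, sampling every 2 min for initial velocities. Inhibitor spanned 0.2–5 Ki. Ki came from Lineweaver-Burk and Dixon plots. Means ± SD of at least three experiments.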

The nature of data set [5]: Resistance index, Ratio of EC50 for drug-resistant HIV1 with RT Y181C mutation in MT4 cells to EC50 for HIV1 NL43 in MT4 cells.
A short description of data set [6]: Cytotoxicity against MT4 cells after 4 days by MTT method. The settings on record: human. It is filed as cell-based. The method, boiled down: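 Mock-infected (noninfected) MT-4 cells, run in parallel with the antiviral test. Viable cells read by the MTT tetrazolium colorimetric method. […] Means ± SD from at least two experiments. The top concentration was limited where compounds precipitated in the culture medium.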

Data set [7] has as its target Human immunodeficiency virus type 1 reverse transcriptase (Human immunodeficiency virus 1, UniProt Q72547, Y188L). The data set is described as follows: Inhibition of HIV1 reverse transcriptase Y188L mutant.
Data set [8] concerns the target Human immunodeficiency virus type 1 reverse transcriptase (Human immunodeficiency virus 1, UniProt Q72547, V179D). The data set is described as follows: Inhibition of HIV1 reverse transcriptase V179D mutant.
The target of data set [9] is Human immunodeficiency virus type 1 reverse transcriptase (Human immunodeficiency virus 1, UniProt Q72547). The data set is described as follows: Inhibition of wild type HIV1 3B reverse transcriptase.
In data set [10] the test system is Human immunodeficiency virus 1. The data set is described as follows: Antiviral activity against HIV1 with reverse transcriptase Y188L mutation in MT4 cells assessed as inhibition of viral induced cytopathic effect by MTT method. The data set is classed as functional, organism-based. Particulars: Human immunodeficiency virus 1, MT4. The procedure, abridged: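 MT-4 cells infected with the HIV-1 NNRTI-resistant mutant strain. Viable cells scored at day 5 post-infection by the MTT tetrazolium colorimetric method. Values are means ± SD from at least two experiments.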

A short description of data set [11]: Resistance index, Ratio of EC50 for drug-resistant HIV1 with RT IRLL98 mutation in MT4 cells to EC50 for HIV1 NL43 in MT4 cells.
The subject of data set [12] is Human immunodeficiency virus 1. The data set is described as follows: Antiviral activity against HIV1 with reverse transcriptase Y181C mutation in MT4 cells assessed as inhibition of viral induced cytopathic effect by MTT method. The settings on record: Human immunodeficiency virus 1, MT4. It is filed as functional, organism-based. The procedure, abridged:
as §1

In data set [13] the test system is Human immunodeficiency virus 1. The data set is described as follows: Antiviral activity against HIV1 NL43 in MT4 cells assessed as inhibition of viral induced cytopathic effect after 4 days by MTT method. It is filed as functional, organism-based.
The nature of data set [14]: Resistance index, Ratio of EC50 for drug-resistant HIV1 with RT Y188L mutation in MT4 cells to EC50 for HIV1 NL43 in MT4 cells.
In data set [15] the target is Human immunodeficiency virus type 1 reverse transcriptase (Human immunodeficiency virus 1, UniProt Q72547, L100I). The data set is described as follows: Inhibition of HIV1 reverse transcriptase L100I mutant.
The target in data set [16] is Human immunodeficiency virus type 1 reverse transcriptase (Human immunodeficiency virus 1, UniProt Q72547, V106A). The data set is described as follows: Inhibition of HIV1 reverse transcriptase V106A mutant.
Data set [17] is described as follows: Resistance index, Ratio of EC50 for drug-resistant HIV1 with RT K103N mutation in MT4 cells to EC50 for HIV1 NL43 in MT4 cells.
Data set [18] deals with Human immunodeficiency virus type 1 reverse transcriptase (Human immunodeficiency virus 1, UniProt Q72547, K103N). The data set is described as follows: Inhibition of HIV1 reverse transcriptase K103N mutant.

Structures are written as SMILES.

With `Cc1c(C(C)c2c(F)cccc2F)nc(N2CCSCC2)[nH]c1=O` (stereo not drawn), the “Ratio CC50/EC50” value in [1] is on record as above 23667. Further, the EC50 in data set [2] was found to be 1240 nM; in data set [3], 60 nM; in data set [10], 860 nM; in data set [12] it was 30 nM; in [13], 3 nM. Further, the Ki in data set [4] was above 20000 nM; in data set [7], 4000 nM; in data set [8], 20 nM; in data set [9] it was 60 nM; in data set [15], 5000 nM; in data set [16], 30 nM. The molecule also yielded a Ki in data set [18] of 10000 nM. Besides, the “Ratio EC50” value in [5] stood at 10; in [11], 20; in data set [14], 287; in data set [17], 413. Besides, the CC50 at 96 h in data set [6] is above 71000 nM.

These data come from ChEMBL document CHEMBL1137561 (J Med Chem, 2007).
